High-throughput results as filed in PubChem BioAssay.
S1P1 ag-PAM: agonists and agonism potentiators of human S1P1 receptor | P21453 | S1P1 CRE-bla cells, forskolin, beta-lactamase FRET, potentiator mode; S1P1 agonist co-added at EC20, 2 nM; 100% = saturating reference agonist, 0% = basal | activation, % at 9.5 µM | 0.57% of 56,000 active;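 active = activation above a cutoff set at the mean activation of all tested compounds plus 3 SD, cut at about 54% in these data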;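 also: forskolin at 4 µM as EC80 and the EC20 agonist is SEW2871; 100% = SEW2871 at its EC100 plus forskolin at EC80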
S1P3 ag: activates the human S1P3 receptor; 0.1% of 60,000 active; Q99500; activation, % at 4.5 µM; S1P3 NFAT-BLA reporter cells, agonism, FRET ratio; relative to 1 µM S1P, basal subtracted;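 active = activation above the screen-wide mean plus 3 SD, cut at about 4.5% in these data, passing the limit was not always enough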
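Benchmarks: high control 1 µM S1P / System: stable CHO line with human S1P3, Gα16, NFAT-BLA reporter / Dosing: single compound concentration, 4.5 µM final / Timing: 4 h compound at 37 °C, 2 h substrate at RT / Measured by: FRET β-lactamase substrate fluorescence, excitation 405 nm, 460/535 nm emission ratio, background-subtracted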
M1 agonist: agonists of M1 muscarinic receptor | CHO-M1 cells, Fluo-4 calcium fluorescence, agonist mode; stronger effect = higher value | B-score at 10 µM | 3% of 64,000 active | AID 626;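 active = fluorescence rise, raw or as B-score row- and column-corrected plate score, outside the 99.7% band of its plate's samples, either direction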
SF-1 act: activates the human nuclear receptor SF-1; activation, % at 10 µM; 1.9% of 65,000 active; Q13285; CHO-K1 Gal4-SF-1 LBD luciferase reporter; % increase over DMSO SF-1-specific signal;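 active = activation above the mean activation of all tested compounds plus 3 SD, cut at about 50% in these data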
Target sequence (Q13285 whole entry, looked up, the tested form may be a part): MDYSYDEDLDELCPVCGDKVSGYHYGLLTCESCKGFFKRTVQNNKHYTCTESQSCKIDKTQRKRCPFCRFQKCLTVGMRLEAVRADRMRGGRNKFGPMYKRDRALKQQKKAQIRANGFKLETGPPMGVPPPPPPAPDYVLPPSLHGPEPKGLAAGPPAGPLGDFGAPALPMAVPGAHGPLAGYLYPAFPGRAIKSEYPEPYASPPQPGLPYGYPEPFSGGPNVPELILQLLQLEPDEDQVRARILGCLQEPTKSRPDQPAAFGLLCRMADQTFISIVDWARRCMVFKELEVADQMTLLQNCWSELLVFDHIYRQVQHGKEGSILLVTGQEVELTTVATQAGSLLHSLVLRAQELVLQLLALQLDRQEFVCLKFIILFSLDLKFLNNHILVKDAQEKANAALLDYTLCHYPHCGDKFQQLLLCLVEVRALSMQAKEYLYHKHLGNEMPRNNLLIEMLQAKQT
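Assay system – CHO-K1 cells with Gal4–hSF-1 LBD chimera plus Gal4-driven luciferase · Quantity – 4,000 cells per well · Times – compound added 1 h post-seeding, 20 h exposure at 37 °C, 5% CO2 · Measured by – luciferase light emission · Benchmarks – DMSO and mock-transfected background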
RORA act: RORA (human) activation; CHO-K1 Gal4-RORA LBD luciferase reporter, luminescence; percent increase over mock-subtracted basal signal; P35398; activation, % at 10 µM; 1.5% of 65,000 active;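 active = activation above the mean of all tested compounds plus 3 SD, cut at about 49% in these data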;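 also: 0% = DMSO-treated RORA cells and 100% = added signal equal to DMSO minus mock-transfected cells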
M1 antag: blocks the rat M1 muscarinic receptor response to acetylcholine; P08482; CHO-M1 cells, Fluo-4 calcium, ACh EC80 antagonist mode; stronger effect = lower value; B-score at 10 µM; 3.4% of 64,000 active; AID 628;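 active = calcium fluorescence response, raw or row-and-column corrected B-score, differing from the plate sample mean either way at a set confidence level, mostly lower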
M1 ag confirm: rat M1 muscarinic agonism, confirmation. fluorescence change (max-min) at 10 µM. 19% of 1,700 active. CHO-M1 cells, Fluo-4 calcium fluorescence, agonist mode; actives lie on both sides. shares compounds with M1 agonist;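 active = fluorescence change differs from the solvent-only DMSO control mean at a set confidence level in both duplicate runs; inconclusive = differs from solvent-only control mean in just one of two runs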;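 also: an EC20 dose of acetylcholine follows compound addition during the same imaging run; raw fluorescence intensity difference in instrument units with no normalization to controls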
M4 ag counter: activates rat M4 receptor in counter-screen for M1 agonists; CHO M4/Gqi5 cells, Fluo-4 calcium fluorescence, agonist mode; actives lie on both sides; shares compounds with M1 agonist; fluorescence change (max-min) at 10 µM; 9% of 1,700 active;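 active = fluorescence change differing from the plate's solvent-only control wells at 99.7% confidence in both duplicates, whether higher or lower; inconclusive = differs from solvent controls in only one of two duplicates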
Numbers without * were called inactive; ? = inconclusive; nt = no result given. This is a sample that favours compounds with a hit; in the whole collection about 8.8% have one here.

SMILES	S1P1 ag-PAM	S1P3 ag	M1 agonist	SF-1 act	RORA act	M1 antag	M1 ag confirm	M4 ag counter
Cc1ccc(-c2noc(CCC(=O)N3CCCc4ccccc43)n2)cc1	-14.1	-1.0	-0.254	-7.6	-11.0	0.731	nt	nt
CC(C)N(C(=O)CN(C#N)c1nc(N(C)C)nc(N(C)C)n1)c1ccccc1	nt	-1.0	-3.23*	-4.3	-23.3	-0.701	-10.6	-14.4
CCCCCCNc1c(C(=O)OCC)c(=O)[nH]c2ccccc12	5.7	-1.5	5.43*	-3.0	-12.0	-0.37	-27.9	-33.3
COc1ccc(C(CC(=O)NCCCN2CCOCC2)NS(=O)(=O)c2ccc(C)cc2)cc1 (stereo not given)	0.7	0.6	0.638	11.9	17.5	0.2	nt	nt
CCCP(=O)(CC(=O)O)c1ccccc1 (stereo not given)	-10.8	-1.0	nt	7.8	4.1	nt	nt	nt
CNC(=O)c1cc2ccc(OC)cc2oc1=O	-12.9	0.5	3.77*	12.0	-7.3	-2.31*	132*	92.8
COC(=O)C1=C(N)Oc2cc(N(C)C)ccc2C1c1ccccc1OC (stereo not given)	11.2	-1.2	10*	11.2	49.2*	-0.703	17.7	-19.5
CC1Cc2ccccc2N1C(=O)c1ccc2snnc2c1 (stereo not given)	-13.5	-1.6	7.53*	-14.2	3.6	0.306	-18.4	?
O=C(NC1CC1)c1c[nH]c2ccc(S(=O)(=O)Nc3cccc(C(F)(F)F)c3)cc2c1=O	-13.4	-0.6	-1.86*	0.9	-4.3	0.464	-10.8	?
O=C(CSc1ncccn1)NCc1ccccc1Cl	-28.4	-0.4	1.63	68.3*	31.1	0.717	nt	nt
Cn1c(=O)c2c(nc(NCCCN3CCOCC3)n2Cc2ccc(Cl)cc2)n(C)c1=O	7.7	-1.6	-0.0305	-9.6	-6.9	0.149	nt	nt
CCN1CCN(c2nc(C)nc3c2sc(=S)n3C)CC1	-34.6	-0.2	-2.58*	-8.5	-24.2	-0.201	-10.9	-23.7
CCc1ccccc1S(=O)(=O)Cc1ccc(C(=O)N2CCN(c3ccccc3OC)CC2)o1	-6.7	0.0	7.19*	-13.4	-17.7	-0.28	-15.6	?
O=C(CN1CCCC1=O)NC1(C(F)(F)F)NC(=O)N(Cc2ccccc2)C1=O (stereo not given)	nt	0.2	0.821	-9.3	7.5	0.874	nt	nt
O=C(Nc1nncs1)C1COc2ccccc2O1 (stereo not given)	8.9	-1.0	0.343	8.7	-11.9	0.283	nt	nt
Cn1c(C(=O)NC2CCCCC2)cc2c(=O)n(C)c3ccccc3c21	-6.4	0.3	3.81*	-9.6	2.3	0.172	?	?
CCc1ccc(CNCc2cccnc2)cc1	13.2	0.7	17.7*	-26.0	10.0	0.0276	-13.7	?
O=C(NCC(=O)N(c1ccccc1)C(C(=O)NC1CCCCC1)c1ccncc1)c1ccco1 (stereo not given)	-6.8	-1.2	2.48*	-23.4	-4.4	-0.0252	-11.1	?
CCOC(=O)CC(=O)CSc1nc2ccccc2c(=O)n1-c1ccc(C(=O)N2CCOCC2)cc1	nt	nt	0.392	-18.2	-8.0	0.0645	nt	nt
CCC(C)(C)NC(=O)C(c1cccnc1)N(CCOC)C(=O)Cn1nnc2ccccc21 (stereo not given)	12.0	-1.4	-0.246	3.0	-33.4	0.592	nt	nt
COc1ccc(C(CNC(=O)c2ccc(OCC3CCCO3)cc2)N2CCOCC2)cc1 (stereo not given)	9.2	0.5	-0.156	-5.2	-1.7	-0.0315	nt	nt
Cc1ccc2cc(CN(CC3CCCO3)S(=O)(=O)c3c(C)ccc4nsnc34)c(=O)[nH]c2c1 (stereo not given)	-15.2	0.7	-0.733	6.0	-12.4	-0.168	nt	nt
O=C(NCC1CCS(=O)(=O)C1)NCC1CCS(=O)(=O)C1 (stereo not given)	nt	nt	0.388	-4.7	-3.9	0.834	nt	nt
O=C(O)c1ccc(Cn2cc(Cl)cn2)cc1	-17.6	-0.4	-0.172	5.2	-4.8	-0.49	nt	nt
CCOC(=O)Cc1cnc(NC(=O)c2ccccc2)s1	12.2	-1.5	3.21*	29.5	23.1	-0.449	-17.3	?
SMILES	S1P1 ag-PAM	S1P3 ag	M1 agonist	SF-1 act	RORA act	M1 antag	M1 ag confirm	M4 ag counter
COc1ccc2nc(NC(=O)CN(c3ccc(C)cc3)S(=O)(=O)c3c(C)nn(C)c3C)sc2c1	-11.2	-0.7	-0.34	-5.0	-5.4	0.305	nt	nt
CCOC(=O)C1CCN(C(=O)CNS(=O)(=O)c2cccs2)CC1	nt	nt	-0.212	7.1	-13.8	0.0256	nt	nt
O=C(c1ccccc1)N(Cc1ccc2c(c1)OCO2)Cc1nc2ccccc2c(=O)[nH]1	0.7	0.9	2.67*	-4.7	-13.7	-0.271	?	-82.6
O=S(=O)(NCCOCC(F)(F)C(F)F)c1ccc2oc3ccccc3c2c1	47.6	-0.9	14.6*	-15.9	11.9	-1.1	-22.4*	-31.1
Cc1ccc(CN2C(=O)CCC2C(=O)NCCN(CC(C)C)CC(C)C)cc1 (stereo not given)	-8.3	-1.7	0.463	-5.6	-0.9	0.181	nt	nt
COc1cccc(C2=NO[C@@H]3C(=O)N(c4ccc5c(c4)OCCO5)C(=O)[C@H]23)c1OC	-21.6	-0.4	0.2	-4.2	-13.8	-0.135	nt	nt
CN(C)c1nc(OCCOC(=O)COc2ccc(Cl)cc2Cl)nc(N(C)C)n1	-17.8	-0.9	-1.01	-3.0	-21.9	0.324	nt	nt
CC(C)C1CC(O)(C2(O)CCCCC2)ON1 (stereo not given)	0.7	0.1	-0.00415	-9.9	-12.1	0.0193	nt	nt
Clc1ccccc1OCc1nc(-c2ccccn2)no1	17.1	-0.5	-0.595	17.6	-5.4	-0.311	nt	nt
CCN1CCN(Cc2ccc(NC(=O)Nc3ccccc3)cc2)CC1	-10.6	-2.1	6.51*	41.9	15.5	-0.663	-15.3	-45.6
CCOC(=O)C1=C(N)Oc2cc(C)n(CCc3ccc(OC)c(OC)c3)c(=O)c2C1c1cccnc1 (stereo not given)	-11.6	-0.3	8.47*	4.9	-23.9	-0.648	?	-67.2
O=S(=O)(Nc1cccnc1)c1ccc(C2CCCCC2)cc1	nt	nt	7.1*	-45.5	-45.4	-3.1*	12.4	-15.4
CCc1ccc(N2CC(C(=O)Nc3nccs3)CC2=O)cc1 (stereo not given)	10.3	-1.1	-0.116	5.9	-2.1	-0.211	nt	nt
Cc1cccc(-n2c(N)cc(=O)nc2SCC(=O)Nc2ccccc2)c1	nt	nt	2.83*	-0.7	-15.5	0.169	-24.1*	-49.7
